Data: ChEMBL document CHEMBL4811225 (J Med Chem, 2021)
Where a SMILES comes first, the peptide text is derived from it. Bridges are numbered along the chain shown (N, C = ends).

Columns and labels:
[1] = molecular target: Neuronal acetylcholine receptor subunit alpha-6/alpha-3 (Homo sapiens) (UniProt P32297+Q15825); test: Inhibition of human alpha6beta4 nAChR expressed in Xenopus laevis oocytes assessed as recovery of acethylcholine-evoked currents at 10 uM treated for 10 mins followed by compound washout by two-electrode voltage-clamp method relative to control; format: cell-based; set-up: scale not given: the % may be the effect or the level left; settings: Oocyte
[2] = molecular target: Nicotinic acetylcholine receptor alpha-1/beta-1/delta/epsilon (Homo sapiens, UniProt P02708+P11230+Q04844+Q07001); test: Inhibition of human alpha1beta1deltaepsilon nAChR expressed in Xenopus laevis oocytes assessed as inhibition of acetylcholine-induced current response by two-electrode voltage-clamp method; format: cell-based, Oocyte
Method in brief: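 Stage IV–V X. laevis oocytes nucleus-injected with equal ratios of human α1, β1, δ, ε cDNAs; TEVC 1–5 days after injection. ACh 100 μM, 1 s every 60 s.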

[3] = molecular target: Nicotinic acetylcholine receptor alpha6/alpha3/beta4 (Rattus norvegicus) (UniProt P04757+P12392+P43143); settings: Oocyte
Homo sapiens [4] = organism: Homo sapiens; test: Selectivity ratio of IC50 for human alpha3beta4 nAChR to IC50 for human alpha6/alpha3beta4 nAChR
Method in brief: (§1)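 Ratio of each subtype's IC50, from TEVC inhibition of ACh-evoked currents in X. laevis oocytes, to the IC50 at the same species' α6/α3β4 nAChR; IC50 values with 95% CI, n = number of oocytes.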

[5] = molecular target: Neuronal acetylcholine receptor; alpha3/beta4 (Rattus norvegicus, UniProt P04757+P12392); format: cell-based, Oocyte
Chain of Neuronal acetylcholine receptor; alpha3/beta4 (P04757 whole entry): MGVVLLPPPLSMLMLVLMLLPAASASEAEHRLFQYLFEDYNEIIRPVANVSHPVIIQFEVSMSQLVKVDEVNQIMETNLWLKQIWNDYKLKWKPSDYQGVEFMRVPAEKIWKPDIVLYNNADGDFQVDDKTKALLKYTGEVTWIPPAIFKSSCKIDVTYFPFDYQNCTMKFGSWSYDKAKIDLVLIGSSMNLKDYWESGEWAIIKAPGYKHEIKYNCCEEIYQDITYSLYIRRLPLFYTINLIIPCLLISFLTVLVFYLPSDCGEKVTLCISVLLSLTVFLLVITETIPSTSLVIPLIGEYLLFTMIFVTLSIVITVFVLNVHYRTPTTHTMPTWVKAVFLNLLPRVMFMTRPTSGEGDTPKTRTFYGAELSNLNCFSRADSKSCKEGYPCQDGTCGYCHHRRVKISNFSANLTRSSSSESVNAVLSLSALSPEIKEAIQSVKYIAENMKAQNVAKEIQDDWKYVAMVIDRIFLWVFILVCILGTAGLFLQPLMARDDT
Chain of Neuronal acetylcholine receptor; alpha3/beta4 (P12392 whole entry): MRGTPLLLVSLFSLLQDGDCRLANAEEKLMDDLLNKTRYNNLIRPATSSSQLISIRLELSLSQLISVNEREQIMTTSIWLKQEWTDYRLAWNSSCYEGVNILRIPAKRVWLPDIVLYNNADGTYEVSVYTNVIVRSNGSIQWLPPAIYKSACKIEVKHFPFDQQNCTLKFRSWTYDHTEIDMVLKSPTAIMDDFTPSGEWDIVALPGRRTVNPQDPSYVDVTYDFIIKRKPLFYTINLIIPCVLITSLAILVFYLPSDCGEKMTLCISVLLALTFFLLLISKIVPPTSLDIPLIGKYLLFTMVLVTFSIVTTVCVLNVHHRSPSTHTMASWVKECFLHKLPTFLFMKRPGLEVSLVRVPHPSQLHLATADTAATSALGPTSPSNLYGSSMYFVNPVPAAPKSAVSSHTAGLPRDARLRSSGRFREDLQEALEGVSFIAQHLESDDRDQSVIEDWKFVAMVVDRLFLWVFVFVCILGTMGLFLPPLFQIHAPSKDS

[6] = molecular target: Neuronal acetylcholine receptor; alpha2/beta4 (Rattus norvegicus) (UniProt P12389+P12392); test: Inhibition of rat alpha2beta4 nAChR expressed in Xenopus laevis oocytes assessed as inhibition of acetylcholine-induced current response at 10 uM by two-electrode voltage-clamp method relative to control; format: cell-based; settings: Oocyte
Method in brief: (§2)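 Stage IV–V X. laevis oocytes expressing equal-ratio cRNAs of α2β4, α3β4, α4β4 or α7 subunits; TEVC 1–5 days after injection. ACh 300 μM, 1 s at 60 s intervals. 10 μM peptide as 5 min static bath, normalized to ACh response after 5 min bath of control saline; mean ± SD, n = 4.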

[7] = molecular target: Neuronal acetylcholine receptor; alpha4/beta4 (Rattus norvegicus, UniProt P09483+P12392); format: cell-based, Oocyte
Chain of Neuronal acetylcholine receptor; alpha4/beta4 (P09483 whole entry): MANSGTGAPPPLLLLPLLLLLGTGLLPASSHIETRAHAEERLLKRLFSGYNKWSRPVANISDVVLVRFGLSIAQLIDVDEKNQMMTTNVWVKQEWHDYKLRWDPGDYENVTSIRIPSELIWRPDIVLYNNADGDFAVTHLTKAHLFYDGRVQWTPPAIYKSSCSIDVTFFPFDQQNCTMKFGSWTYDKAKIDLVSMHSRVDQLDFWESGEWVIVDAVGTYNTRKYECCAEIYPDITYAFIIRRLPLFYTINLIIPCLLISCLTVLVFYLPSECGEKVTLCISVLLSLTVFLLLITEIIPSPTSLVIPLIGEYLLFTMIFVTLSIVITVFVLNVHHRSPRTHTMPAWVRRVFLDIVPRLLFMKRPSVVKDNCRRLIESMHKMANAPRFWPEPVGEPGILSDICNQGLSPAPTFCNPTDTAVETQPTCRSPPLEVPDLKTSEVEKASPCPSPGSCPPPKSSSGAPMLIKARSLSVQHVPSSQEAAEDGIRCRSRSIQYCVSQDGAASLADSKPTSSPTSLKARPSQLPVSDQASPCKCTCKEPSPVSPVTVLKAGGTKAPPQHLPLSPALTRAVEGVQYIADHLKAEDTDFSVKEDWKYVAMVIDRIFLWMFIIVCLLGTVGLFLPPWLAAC
Chain of Neuronal acetylcholine receptor; alpha4/beta4 (P12392 whole entry): as the sequence (P12392 whole entry) above

[8] = molecular target: Neuronal acetylcholine receptor; alpha4/beta2 (Homo sapiens, UniProt P17787+P43681); test: Inhibition of human alpha4beta2 nAChR expressed in Xenopus laevis oocytes assessed as inhibition of acetylcholine-induced current response at 10 uM by two-electrode voltage-clamp method relative to control; format: cell-based; settings: Oocyte
Method in brief: (§3)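 Oocytes (stage IV–V) injected with equal-ratio cRNAs of cloned subunits; TEVC 1–5 days post-injection. ACh 100 μM for β2-containing and α9α10 subtypes, 1 s pulses every 60 s. Peptide 10 μM in 5 min static bath; response normalized to ACh response after 5 min control-saline bath; mean ± SD, n = 4.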

[9] = molecular target: Neuronal acetylcholine receptor; alpha2/beta2 (Rattus norvegicus) (UniProt P12389+P12390); test: Inhibition of rat alpha2beta2 nAChR expressed in Xenopus laevis oocytes assessed as inhibition of acetylcholine-induced current response at 10 uM by two-electrode voltage-clamp method relative to control; format: cell-based; settings: Oocyte; method in brief: as §3
Rattus norvegicus [10] = organism: Rattus norvegicus; test: Selectivity ratio of IC50 for rat alpha3beta2 nAChR to IC50 for rat alpha6/alpha3beta4 nAChR; method in brief: as §1
Homo sapiens [11] = organism: Homo sapiens; test: Selectivity ratio of IC50 for human alpha4beta4 nAChR to IC50 for human alpha6/alpha3beta4 nAChR; method in brief: as §1
[12] = molecular target: Nicotinic acetylcholine receptor alpha6/alpha3/beta4 (Rattus norvegicus, UniProt P04757+P12392+P43143); format: cell-based, Oocyte
Chain of Nicotinic acetylcholine receptor alpha6/alpha3/beta4 (Rattus norvegicus, UniProt P04757+P12392+P43143) (P04757 whole entry): as the sequence (P04757 whole entry) above
Chain of Nicotinic acetylcholine receptor alpha6/alpha3/beta4 (Rattus norvegicus, UniProt P04757+P12392+P43143) (P12392 whole entry): as the sequence (P12392 whole entry) above
Chain of Nicotinic acetylcholine receptor alpha6/alpha3/beta4 (Rattus norvegicus, UniProt P04757+P12392+P43143) (P43143 whole entry): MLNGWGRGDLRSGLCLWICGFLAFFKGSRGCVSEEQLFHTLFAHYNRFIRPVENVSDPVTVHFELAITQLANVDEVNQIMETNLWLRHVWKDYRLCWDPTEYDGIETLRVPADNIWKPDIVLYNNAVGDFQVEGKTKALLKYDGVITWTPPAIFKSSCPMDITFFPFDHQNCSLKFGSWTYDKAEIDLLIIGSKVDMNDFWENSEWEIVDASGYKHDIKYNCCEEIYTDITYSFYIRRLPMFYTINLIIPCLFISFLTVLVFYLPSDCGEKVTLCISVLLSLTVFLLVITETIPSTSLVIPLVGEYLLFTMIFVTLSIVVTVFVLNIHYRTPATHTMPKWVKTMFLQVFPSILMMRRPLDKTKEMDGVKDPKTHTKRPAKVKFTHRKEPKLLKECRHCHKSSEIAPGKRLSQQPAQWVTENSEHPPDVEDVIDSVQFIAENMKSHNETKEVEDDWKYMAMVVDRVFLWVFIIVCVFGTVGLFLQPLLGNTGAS

Homo sapiens [13] = organism: Homo sapiens; test: Selectivity ratio of IC50 for human alpha9alpha10 nAChR to IC50 for human alpha6/alpha3beta4 nAChR; method in brief: as §1
Rattus norvegicus [14] = organism: Rattus norvegicus; test: Selectivity ratio of IC50 for rat alpha4beta4 nAChR to IC50 for rat alpha6/alpha3beta4 nAChR; method in brief: as §1
[15] = molecular target: Nicotinic acetylcholine receptor alpha6/alpha3/beta4 (Homo sapiens, UniProt P30926+P32297+Q15825); settings: Oocyte
[16] = molecular target: Neuronal acetylcholine receptor; alpha3/beta2 (Homo sapiens, UniProt P17787+P32297); test: Inhibition of human alpha3beta2 nAChR expressed in Xenopus laevis oocytes assessed as inhibition of acetylcholine-induced current response by two-electrode voltage-clamp method; format: cell-based, Oocyte
Method in brief: (§4)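 Two-electrode voltage clamp of stage IV–V oocytes 1–5 days after equal-ratio cRNA injection; ACh 100 μM (β2-containing subtypes, α9α10), 1 s every 60 s in frog saline. Peptide perfused up to 1 μM, responses normalized to mean of three control responses; above 1 μM, 5 min static bath. IC50 with 95% CI; n = oocytes.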

[17] = molecular target: T1, Neuronal acetylcholine receptor; alpha2/beta4 (Homo sapiens, UniProt P30926+Q15822); test: Inhibition of human alpha2beta4 nAChR expressed in Xenopus laevis oocytes assessed as inhibition of acetylcholine-induced current response at 10 uM by two-electrode voltage-clamp method relative to control; format: cell-based; settings: Oocyte; method in brief: as §2
T1 sequence (P30926 whole entry): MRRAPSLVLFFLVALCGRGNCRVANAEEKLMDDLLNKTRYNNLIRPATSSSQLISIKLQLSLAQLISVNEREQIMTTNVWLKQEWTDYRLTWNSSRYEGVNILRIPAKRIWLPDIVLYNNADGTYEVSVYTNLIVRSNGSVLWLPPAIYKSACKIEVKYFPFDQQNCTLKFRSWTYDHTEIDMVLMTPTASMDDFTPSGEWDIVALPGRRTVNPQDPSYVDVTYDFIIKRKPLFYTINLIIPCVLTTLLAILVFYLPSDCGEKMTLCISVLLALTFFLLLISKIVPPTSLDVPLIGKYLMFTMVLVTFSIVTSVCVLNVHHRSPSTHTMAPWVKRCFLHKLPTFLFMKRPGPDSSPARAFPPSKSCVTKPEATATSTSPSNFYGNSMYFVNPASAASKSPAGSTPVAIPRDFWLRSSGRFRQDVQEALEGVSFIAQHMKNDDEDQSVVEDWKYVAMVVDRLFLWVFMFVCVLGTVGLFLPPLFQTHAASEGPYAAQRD
T1 sequence (Q15822 whole entry): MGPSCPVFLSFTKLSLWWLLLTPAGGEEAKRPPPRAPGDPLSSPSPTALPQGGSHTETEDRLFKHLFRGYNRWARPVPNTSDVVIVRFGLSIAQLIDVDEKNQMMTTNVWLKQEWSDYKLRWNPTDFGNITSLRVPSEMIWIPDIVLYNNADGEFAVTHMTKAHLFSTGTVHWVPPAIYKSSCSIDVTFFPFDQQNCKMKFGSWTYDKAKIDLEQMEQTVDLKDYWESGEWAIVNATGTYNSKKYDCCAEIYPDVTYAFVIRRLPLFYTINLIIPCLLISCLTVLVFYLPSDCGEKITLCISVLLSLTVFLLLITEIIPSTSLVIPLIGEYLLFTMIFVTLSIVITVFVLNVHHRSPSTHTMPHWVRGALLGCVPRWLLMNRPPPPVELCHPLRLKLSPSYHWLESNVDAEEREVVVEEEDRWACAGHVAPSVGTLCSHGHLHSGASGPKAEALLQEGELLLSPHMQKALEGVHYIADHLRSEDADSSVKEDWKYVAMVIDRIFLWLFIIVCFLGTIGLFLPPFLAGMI

[18] = molecular target: T1, Neuronal acetylcholine receptor; alpha2/beta4; test: Inhibition of human alpha2beta4 nAChR expressed in Xenopus laevis oocytes assessed as inhibition of acetylcholine-induced current response by two-electrode voltage-clamp method; format: cell-based, Oocyte
Method in brief: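 TEVC on stage IV–V oocytes 1–5 days after equal-ratio cRNA injection (α2β4, α3β4, α4β4, α7). ACh 300 μM, 1 s pulses at 60 s intervals under frog saline perfusion. Peptide perfused to 1 μM, normalized to average of three control responses; higher concentrations by 5 min static bath. IC50 with 95% CI, n oocytes.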

Homo sapiens [19] = organism: Homo sapiens; test: Selectivity ratio of IC50 for human alpha1beta1deltaepsilon nAChR to IC50 for human alpha6/alpha3beta4 nAChR; method in brief: as §1
[20] = molecular target: Nicotinic acetylcholine receptor alpha9/alpha10 (Rattus norvegicus, UniProt P43144+Q9JLB5); test: Inhibition of rat alpha9alpha10 nAChR expressed in Xenopus laevis oocytes assessed as inhibition of acetylcholine-induced current response by two-electrode voltage-clamp method; format: cell-based, Oocyte; method in brief: as §4
Chain of Nicotinic acetylcholine receptor alpha9/alpha10 (P43144 whole entry): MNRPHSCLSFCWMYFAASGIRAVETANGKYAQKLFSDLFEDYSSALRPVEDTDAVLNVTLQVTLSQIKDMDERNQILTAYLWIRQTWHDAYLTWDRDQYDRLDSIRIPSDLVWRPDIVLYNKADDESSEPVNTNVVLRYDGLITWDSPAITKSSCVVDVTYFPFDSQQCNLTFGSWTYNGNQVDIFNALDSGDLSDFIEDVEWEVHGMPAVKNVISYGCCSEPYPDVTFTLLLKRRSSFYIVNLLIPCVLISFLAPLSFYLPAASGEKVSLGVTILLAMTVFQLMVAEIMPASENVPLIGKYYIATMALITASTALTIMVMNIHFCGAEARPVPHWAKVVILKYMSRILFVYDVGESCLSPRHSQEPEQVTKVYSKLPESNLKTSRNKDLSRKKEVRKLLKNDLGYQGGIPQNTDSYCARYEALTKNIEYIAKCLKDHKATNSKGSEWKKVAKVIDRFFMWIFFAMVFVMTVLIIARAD
Chain of Nicotinic acetylcholine receptor alpha9/alpha10 (Q9JLB5 whole entry): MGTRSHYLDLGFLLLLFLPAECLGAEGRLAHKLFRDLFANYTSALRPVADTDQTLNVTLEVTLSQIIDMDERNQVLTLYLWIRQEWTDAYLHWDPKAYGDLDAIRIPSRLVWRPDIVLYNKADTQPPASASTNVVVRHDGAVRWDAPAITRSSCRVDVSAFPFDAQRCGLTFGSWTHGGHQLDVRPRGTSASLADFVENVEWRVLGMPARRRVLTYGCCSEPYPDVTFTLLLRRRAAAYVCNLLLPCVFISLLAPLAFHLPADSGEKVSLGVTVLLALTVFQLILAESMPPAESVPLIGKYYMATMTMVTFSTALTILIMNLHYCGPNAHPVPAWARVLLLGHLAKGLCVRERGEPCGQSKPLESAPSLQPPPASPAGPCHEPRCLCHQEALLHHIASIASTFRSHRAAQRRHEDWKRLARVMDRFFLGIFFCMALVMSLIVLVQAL

Homo sapiens [21] = organism: Homo sapiens; test: Selectivity ratio of IC50 for human alpha6/alpha3beta2beta3 nAChR to IC50 for human alpha6/alpha3beta4 nAChR; method in brief: as §1
Rattus norvegicus [22] = organism: Rattus norvegicus; test: Selectivity ratio of IC50 for rat alpha2beta4 nAChR to IC50 for rat alpha6/alpha3beta4 nAChR; method in brief: as §1
Homo sapiens [23] = organism: Homo sapiens; test: Selectivity ratio of IC50 for human alpha2beta2 nAChR to IC50 for human alpha6/alpha3beta4 nAChR; method in brief: as §1
Rattus norvegicus [24] = organism: Rattus norvegicus; test: Selectivity ratio of IC50 for rat alpha9alpha10 nAChR to IC50 for rat alpha6/alpha3beta4 nAChR; method in brief: as §1
[25] = molecular target: Neuronal acetylcholine receptor; alpha9/alpha10 (Homo sapiens) (UniProt Q9UGM1+Q9GZZ6); test: Inhibition of human alpha9alpha10 nAChR expressed in Xenopus laevis oocytes assessed as inhibition of acetylcholine-induced current response at 10 uM by two-electrode voltage-clamp method relative to control; format: cell-based; settings: Oocyte; method in brief: as §3

CC[C@H](C)[C@@H]1NC(=O)[C@H](CCC(=O)O)NC(=O)[C@@H]2CCCN2C(=O)[C@H](Cc2cnc[nH]2)NC(=O)[C@H](CC(N)=O)NC(=O)[C@H](C(C)C)NC(=O)[C@H](CC(N)=O)NC(=O)[C@@H]2CSSC[C@H](NC(=O)CN)C(=O)N[C@@H](CSSC[C@@H](C(N)=O)NC1=O)C(=O)N[C@@H](CO)C(=O)N[C@@H](Cc1cnc[nH]1)C(=O)N1CCC[C@H]1C(=O)N[C@@H](C(C)C)C(=O)N2 (H-GCCSHPVCNVNHPEIC-NH2; disulfide 2-8, 3-16)
Activity [1]: 2%
IC50 [2]: > 10 µM
deltalogIC50 [3]: -2.4
Ratio IC50 (Homo sapiens [4]): 895
IC50 [5]: 0.23 µM
inhibition [6]: 85%
IC50 [7]: > 10 µM
inhibition [8]: 91%
inhibition [9]: 98%
Ratio IC50 (Rattus norvegicus [10]): > 20000
Ratio IC50 (Homo sapiens [11]): 20100
IC50 [12]: 0.00048 µM
Ratio IC50 (Homo sapiens [13]): > 50000
Ratio IC50 (Rattus norvegicus [14]): > 20000
deltalogIC50 [15]: -1.5
IC50 [16]: > 10 µM
inhibition [17]: 84%
IC50 [18]: > 10 µM
Ratio IC50 (Homo sapiens [19]): > 50000
IC50 [20]: > 10 µM
Ratio IC50 (Homo sapiens [21]): 675
Ratio IC50 (Rattus norvegicus [22]): > 20000
Ratio IC50 (Homo sapiens [23]): > 50000
Ratio IC50 (Rattus norvegicus [24]): > 20000
inhibition [25]: 76%
